Experimental data reported in ChEMBL document CHEMBL1157543, “Synthesis and biological evaluation of polysulfated oligosaccharide glycosides as inhibitors of angiogenesis and tumor growth” (J Med Chem, 2010).
Calls of active or inactive are those of the source. The calls are words filed in the database; no cut-off is given here.

Tests used:
[1] = target: T1, Heparanase (Homo sapiens, UniProt Q9Y251); assay: Inhibition of human recombinant heparanase
T1 sequence (Q9Y251 whole entry): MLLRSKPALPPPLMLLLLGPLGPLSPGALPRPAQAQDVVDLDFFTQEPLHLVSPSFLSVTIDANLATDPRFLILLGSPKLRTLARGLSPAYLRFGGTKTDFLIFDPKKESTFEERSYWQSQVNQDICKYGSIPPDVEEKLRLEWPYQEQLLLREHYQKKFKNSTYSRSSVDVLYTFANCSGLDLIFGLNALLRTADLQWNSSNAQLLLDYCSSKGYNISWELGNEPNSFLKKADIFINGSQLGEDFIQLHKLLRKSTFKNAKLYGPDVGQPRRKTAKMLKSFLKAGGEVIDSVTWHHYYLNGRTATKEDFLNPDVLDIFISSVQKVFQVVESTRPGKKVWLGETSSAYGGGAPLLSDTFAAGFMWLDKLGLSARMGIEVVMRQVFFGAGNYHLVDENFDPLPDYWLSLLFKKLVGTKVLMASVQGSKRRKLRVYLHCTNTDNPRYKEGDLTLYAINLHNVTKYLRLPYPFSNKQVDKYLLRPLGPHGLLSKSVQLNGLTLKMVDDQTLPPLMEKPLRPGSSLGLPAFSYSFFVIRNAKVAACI
In short: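 Recombinant human heparanase assayed by ultrafiltration with 3H-labelled heparan sulfate as substrate (Km = 1.64 μM). Ki values with standard error were derived from inhibition response curves.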

[2] = target: Fibroblast growth factor 1 (Homo sapiens, UniProt P05230); assay: Binding affinity to FGF1 by surface plasmon-based solution affinity assay
Fibroblast growth factor 1, sequence (P05230 whole entry): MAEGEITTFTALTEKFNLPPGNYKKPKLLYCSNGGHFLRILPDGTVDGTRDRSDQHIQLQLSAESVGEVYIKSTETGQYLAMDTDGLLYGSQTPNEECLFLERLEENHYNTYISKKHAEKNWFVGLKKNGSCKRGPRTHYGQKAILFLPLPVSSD
In short: (§1)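 Surface plasmon resonance solution affinity assay on heparin-coated CM4 chips. Buffer: HBS-EP (10 mM HEPES pH 7.4, 150 mM NaCl, 3.0 mM EDTA, 0.005% polysorbate 20). Kd is the mean of at least duplicate measurements ± SD.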

[3] = target: Fibroblast growth factor 2 (Homo sapiens, UniProt P09038); assay: Binding affinity to FGF2 by surface plasmon-based solution affinity assay
Fibroblast growth factor 2, sequence (P09038 143-288 limits assumed): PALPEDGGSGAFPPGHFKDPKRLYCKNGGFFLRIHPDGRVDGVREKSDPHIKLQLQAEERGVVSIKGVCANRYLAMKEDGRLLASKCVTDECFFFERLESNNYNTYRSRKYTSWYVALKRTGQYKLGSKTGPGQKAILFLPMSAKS
In short: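 Surface plasmon resonance solution affinity assay on heparin-coated CM4 chips. FGF-2 binding run in HBS-EP containing 300 mM NaCl. Kd is the mean of at least duplicate measurements ± SD.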

[4] = target: T2, Vascular endothelial growth factor A, long form (Homo sapiens, UniProt P15692); assay: Binding affinity to VEGF by surface plasmon-based solution affinity assay; in short: as §1
T2 sequence (P15692 whole entry): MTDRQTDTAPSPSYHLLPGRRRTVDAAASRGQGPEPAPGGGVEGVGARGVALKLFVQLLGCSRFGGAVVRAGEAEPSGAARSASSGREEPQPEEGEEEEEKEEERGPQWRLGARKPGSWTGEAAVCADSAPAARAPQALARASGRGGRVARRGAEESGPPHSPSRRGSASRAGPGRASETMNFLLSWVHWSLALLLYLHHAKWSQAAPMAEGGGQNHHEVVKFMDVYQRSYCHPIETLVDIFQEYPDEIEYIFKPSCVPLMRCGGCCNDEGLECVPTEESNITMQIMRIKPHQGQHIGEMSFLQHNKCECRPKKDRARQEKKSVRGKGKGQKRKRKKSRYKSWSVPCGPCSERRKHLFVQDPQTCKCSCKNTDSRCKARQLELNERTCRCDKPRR

[5] = tested on: Plasma; assay: Anticoagulant activity in human plasma assessed as activated partial thromboplastin time; assay type: functional
In short: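 Pooled normal human plasma spiked with compound in PBS at 0.1 mg/mL (methods give a 0–100 μg/mL range); APTT elevation measured. Normal range 26–36 s. Values are means of two determinations.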

[6] = tested on: Plasma; assay: Anticoagulant activity in human plasma by heptest; assay type: functional
In short: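 Heptest clot assay. Plasma (centrifuged 1800g, 10 min, used within 30 min) incubated with compound 2 min at 37 °C. Factor Xa added, 2 min at 37 °C, then clotting started with Recalmix; read on a ball coagulometer. Normal range 13–20 s; means of two determinations.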

[7] = tested on: HUVEC; assay: Cytotoxicity against HUVEC; assay type: cell-based; conditions: human
[8] = tested on: Aorta; assay: Inhibition of angiogenesis in Sprague-Dawley rat aortic endothelium at 10 uM; assay type: functional, tissue-based
In short: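 Sprague-Dawley rats (2–4 months old): bisected 1 mm thoracic aortic rings embedded in Matrigel in EBM-2 with 2% FCS, no heparin. Compound added in triplicate, medium replenished every 48 h. Microvessel sprouting scored semiquantitatively by two assessors up to day 8. One-way ANOVA with Dunnett's test.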

[9] = Toxicity in rat aortic endothelium assessed as microvessel sprouts at 10 and 50 uM after 6 or 7 days; assay type: tissue-based, Sprague-Dawley, Aorta; conditions: ex_vivo, 168 h
In short: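 Aortic ring viability check: on day 6 or 7, compound or medium was withdrawn and complete medium with VEGF (typically 10 ng/mL) was added for up to 7 more days. New microvessel sprouting was taken as a sign of viable tissue.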

[10] = tested on: HUVEC; assay: Inhibition of FGF1-induced HUVEC cell proliferation; assay type: functional, cell-based; conditions: Homo sapiens
In short: (§2)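 HUVECs seeded at 1–3 × 10^3 per well in EGM with 2% FBS and gentamicin. Proliferation driven by VEGF, FGF-1 or FGF-2; compound added typically at seven concentrations (1–50 μM) in triplicate. After 70 h, MTS reagent added for 2 h and A490 read. IC50 obtained from blank-subtracted curves.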

[11] = tested on: HUVEC; assay: Inhibition of FGF2-induced HUVEC cell proliferation; assay type: functional, cell-based; conditions: Homo sapiens; in short: as §2
[12] = tested on: HUVEC; assay: Inhibition of VEGF-induced HUVEC cell proliferation; assay type: functional, cell-based; conditions: Homo sapiens; in short: as §2
[13] = tested on: HUVEC; assay: Antiangiogenic activity against HUVEC assessed as inhibition of endothelial cell tube formation on ECM-derived protein matrix at 100 uM by phase contrast microscopy; assay type: functional, cell-based; conditions: Homo sapiens
In short: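 HUVECs at passage 4–5 (70–80% confluent) suspended in EGM2 with all supplements except heparin at 4×10^5 cells/mL, mixed 1:1 with compound (final 10, 50, 100 μM), plated in triplicate on growth factor-reduced Matrigel. Incubated 18 h; tubes scored by phase-contrast microscopy. Untreated cells as control; one-way ANOVA with Dunnett's test.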

| Compound | Ki [1] | Kd [2] | Kd [3] | Kd [4] | Time [5] | Activity [6] | LC50 [7] | Activity [8] | Activity [9] | Activity [10] | Activity [11] | Activity [12] | TIME [5] | inhibition [13] |
| --- | --- | --- | --- | --- | --- | --- | --- | --- | --- | --- | --- | --- | --- | --- |
| O=S(=O)([O-])OC[C@H]1O[C@H](OCc2ccccc2)[C@@H](O[C@H]2O[C@H](COS(=O)(=O)[O-])[C@@H](OS(=O)(=O)[O-])[C@H](O[C@H]3O[C@H](COS(=O)(=O)[O-])[C@@H](OS(=O)(=O)[O-])[C@H](O[C@H]4O[C@H](COS(=O)(=O)[O-])[C@@H](OS(=O)(=O)[O-])[C@H](OS(=O)(=O)[O-])[C@@H]4OS(=O)(=O)[O-])[C@@H]3OS(=O)(=O)[O-])[C@@H]2OS(=O)(=O)[O-])[C@@H](OS(=O)(=O)[O-])[C@@H]1OS(=O)(=O)[O-].[Na+].[Na+].[Na+].[Na+].[Na+].[Na+].[Na+].[Na+].[Na+].[Na+].[Na+].[Na+].[Na+] | 280 nM | 0.24 nM | 129 nM | 21 nM | 417.9 s | 281.1 s | > 100000 nM | Active | Toxic | Active | Active | Active | – | – |
| O=S(=O)([O-])OC[C@H]1O[C@H](OCCCCCCCCn2cc(-c3ccccc3)nn2)[C@@H](O[C@H]2O[C@H](COS(=O)(=O)[O-])[C@@H](OS(=O)(=O)[O-])[C@H](O[C@H]3O[C@H](COS(=O)(=O)[O-])[C@@H](OS(=O)(=O)[O-])[C@H](O[C@H]4O[C@H](COS(=O)(=O)[O-])[C@@H](OS(=O)(=O)[O-])[C@H](O[C@H]5O[C@H](COS(=O)(=O)[O-])[C@@H](OS(=O)(=O)[O-])[C@H](OS(=O)(=O)[O-])[C@@H]5OS(=O)(=O)[O-])[C@@H]4OS(=O)(=O)[O-])[C@@H]3OS(=O)(=O)[O-])[C@@H]2OS(=O)(=O)[O-])[C@@H](OS(=O)(=O)[O-])[C@@H]1OS(=O)(=O)[O-].[Na+].[Na+].[Na+].[Na+].[Na+].[Na+].[Na+].[Na+].[Na+].[Na+].[Na+].[Na+].[Na+].[Na+].[Na+].[Na+] | 420 nM | 0.16 nM | 43 nM | 0.62 nM | 96.9 s | 38.4 s | > 100000 nM | – | – | – | – | – | – | – |
| MUPARFOSTAT SODIUM [listing 1 of 2 here] | – | – | – | – | – | > 500 s | – | – | – | – | – | – | > 0.139 h | 58% |
| O=S(=O)([O-])OC[C@H]1O[C@H](OCCCCCCCCn2cc(-c3cccc4ccccc34)nn2)[C@@H](O[C@H]2O[C@H](COS(=O)(=O)[O-])[C@@H](OS(=O)(=O)[O-])[C@H](O[C@H]3O[C@H](COS(=O)(=O)[O-])[C@@H](OS(=O)(=O)[O-])[C@H](O[C@H]4O[C@H](COS(=O)(=O)[O-])[C@@H](OS(=O)(=O)[O-])[C@H](OS(=O)(=O)[O-])[C@@H]4OS(=O)(=O)[O-])[C@@H]3OS(=O)(=O)[O-])[C@@H]2OS(=O)(=O)[O-])[C@@H](OS(=O)(=O)[O-])[C@@H]1OS(=O)(=O)[O-].[Na+].[Na+].[Na+].[Na+].[Na+].[Na+].[Na+].[Na+].[Na+].[Na+].[Na+].[Na+].[Na+] | 270 nM | 0.19 nM | 110 nM | 7.1 nM | 59.5 s | 28.8 s | > 100000 nM | – | – | – | – | – | – | – |
| O=S(=O)([O-])OC[C@H]1O[C@H](OCc2ccccc2)[C@@H](O[C@H]2O[C@H](COS(=O)(=O)[O-])[C@@H](OS(=O)(=O)[O-])[C@H](O[C@H]3O[C@H](COS(=O)(=O)[O-])[C@@H](OS(=O)(=O)[O-])[C@H](O[C@H]4O[C@H](COS(=O)(=O)[O-])[C@@H](OS(=O)(=O)[O-])[C@H](O[C@H]5O[C@H](COS(=O)(=O)[O-])[C@@H](OS(=O)(=O)[O-])[C@H](OS(=O)(=O)[O-])[C@@H]5OS(=O)(=O)[O-])[C@@H]4OS(=O)(=O)[O-])[C@@H]3OS(=O)(=O)[O-])[C@@H]2OS(=O)(=O)[O-])[C@@H](OS(=O)(=O)[O-])[C@@H]1OS(=O)(=O)[O-].[Na+].[Na+].[Na+].[Na+].[Na+].[Na+].[Na+].[Na+].[Na+].[Na+].[Na+].[Na+].[Na+].[Na+].[Na+].[Na+] | 370 nM | 0.16 nM | 95 nM | 1.8 nM | >500 s | >500 s | > 100000 nM | Active | Toxic | – | – | – | – | – |
| CCCCCCCCCCCCO[C@H]1O[C@H](COS(=O)(=O)[O-])[C@@H](OS(=O)(=O)[O-])[C@H](OS(=O)(=O)[O-])[C@@H]1O[C@H]1O[C@H](COS(=O)(=O)[O-])[C@@H](OS(=O)(=O)[O-])[C@H](O[C@H]2O[C@H](COS(=O)(=O)[O-])[C@@H](OS(=O)(=O)[O-])[C@H](O[C@H]3O[C@H](COS(=O)(=O)[O-])[C@@H](OS(=O)(=O)[O-])[C@H](O[C@H]4O[C@H](COS(=O)(=O)[O-])[C@@H](OS(=O)(=O)[O-])[C@H](OS(=O)(=O)[O-])[C@@H]4OS(=O)(=O)[O-])[C@@H]3OS(=O)(=O)[O-])[C@@H]2OS(=O)(=O)[O-])[C@@H]1OS(=O)(=O)[O-].[Na+].[Na+].[Na+].[Na+].[Na+].[Na+].[Na+].[Na+].[Na+].[Na+].[Na+].[Na+].[Na+].[Na+].[Na+].[Na+] | 280 nM | 6 nM | 480 nM | 12 nM | 125.9 s | 64.2 s | > 100000 nM | – | – | – | – | – | – | – |
| O=S(=O)([O-])OC[C@H]1O[C@H](OCCCCCCCCn2cc(-c3ccccc3)nn2)[C@@H](O[C@H]2O[C@H](COS(=O)(=O)[O-])[C@@H](OS(=O)(=O)[O-])[C@H](O[C@H]3O[C@H](COS(=O)(=O)[O-])[C@@H](OS(=O)(=O)[O-])[C@H](O[C@H]4O[C@H](COS(=O)(=O)[O-])[C@@H](OS(=O)(=O)[O-])[C@H](OS(=O)(=O)[O-])[C@@H]4OS(=O)(=O)[O-])[C@@H]3OS(=O)(=O)[O-])[C@@H]2OS(=O)(=O)[O-])[C@@H](OS(=O)(=O)[O-])[C@@H]1OS(=O)(=O)[O-].[Na+].[Na+].[Na+].[Na+].[Na+].[Na+].[Na+].[Na+].[Na+].[Na+].[Na+].[Na+].[Na+] | 310 nM | 0.28 nM | 140 nM | 10.4 nM | 53 s | 24.4 s | > 100000 nM | – | Toxic | – | – | – | – | – |
| MUPARFOSTAT SODIUM [listing 2 of 2 here] | – | – | – | – | – | – | > 100000 nM | – | Toxic | – | – | – | – | – |
